# LANA-H2B inh: blocks KSHV LANA binding to histone H2A/H2B | Q9QR71 | cell-free LANA-H2A/H2B peptide, fluorescence polarization | inhibition, % (concentration not given with the values) | hit rate 0.6% among 320,000; in the data active = inhibition mostly above about 10%, no sharp cut-off; inactive = mostly below about 6.7%
# Target sequence (Q9QR71 whole entry, looked up): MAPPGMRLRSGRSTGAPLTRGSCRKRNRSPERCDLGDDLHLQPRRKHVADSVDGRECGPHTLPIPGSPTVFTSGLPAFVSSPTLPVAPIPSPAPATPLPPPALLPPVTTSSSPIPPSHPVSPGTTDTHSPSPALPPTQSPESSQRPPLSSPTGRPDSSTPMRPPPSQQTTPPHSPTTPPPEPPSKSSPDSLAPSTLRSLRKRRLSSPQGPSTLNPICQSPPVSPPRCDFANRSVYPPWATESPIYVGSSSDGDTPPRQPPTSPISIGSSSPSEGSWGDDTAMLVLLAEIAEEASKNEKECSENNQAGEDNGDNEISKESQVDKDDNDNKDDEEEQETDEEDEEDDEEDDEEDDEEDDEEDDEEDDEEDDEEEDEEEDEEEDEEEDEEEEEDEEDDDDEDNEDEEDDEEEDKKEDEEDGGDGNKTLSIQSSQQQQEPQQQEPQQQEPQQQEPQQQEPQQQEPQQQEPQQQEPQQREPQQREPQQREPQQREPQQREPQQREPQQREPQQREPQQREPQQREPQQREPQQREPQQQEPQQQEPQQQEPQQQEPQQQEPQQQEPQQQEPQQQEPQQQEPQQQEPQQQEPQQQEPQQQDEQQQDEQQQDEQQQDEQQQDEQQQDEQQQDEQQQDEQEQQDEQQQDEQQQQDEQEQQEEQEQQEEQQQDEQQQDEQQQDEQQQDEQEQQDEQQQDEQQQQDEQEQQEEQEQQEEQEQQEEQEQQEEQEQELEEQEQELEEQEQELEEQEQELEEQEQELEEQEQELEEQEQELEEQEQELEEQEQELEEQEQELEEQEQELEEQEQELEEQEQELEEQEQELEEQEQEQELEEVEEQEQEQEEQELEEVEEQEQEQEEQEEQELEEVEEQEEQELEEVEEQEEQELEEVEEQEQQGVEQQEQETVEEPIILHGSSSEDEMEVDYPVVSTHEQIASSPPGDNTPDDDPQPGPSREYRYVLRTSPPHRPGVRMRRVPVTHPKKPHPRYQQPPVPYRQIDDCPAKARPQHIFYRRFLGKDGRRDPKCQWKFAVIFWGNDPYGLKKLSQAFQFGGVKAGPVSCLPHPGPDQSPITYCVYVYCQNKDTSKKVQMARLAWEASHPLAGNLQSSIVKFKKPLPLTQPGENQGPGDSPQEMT
# STK33 inh: human STK33 kinase inhibition; purified STK33, MBP phosphorylation, ADP-Glo luminescence; AID 2661; inhibition, % at 10 µM; hit rate 0.073% among 320,000;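 active = inhibition at or above 25%, using the most active replicate where run in duplicate; inactive = inhibition below 25%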
# Lipid droplet: hepatic lipid droplet formation modulation. AML12 mouse hepatocytes, oleate lipid droplets, BODIPY imaging. inhibition, % at 6.5 µM. hit rate 0.4% among 240,000;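 active = lipid droplet intensity inhibited by at least 50%, with more than 500 cells counted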
#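 material = mouse AML12 hepatocyte cell line, fixed after treatment | also added = 100 µM oleic acid challenge | doses = compound at 6.5 µM only | schedule = overnight exposure | technique = Image-based BODIPY and DAPI two-channel analysis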
# GSK3B inh: blocks human GSK3beta kinase activity | P49841 | GST-GSK3beta kinase, ADP-Glo luminescence, 60 min; stronger effect = lower value | activity score (negative = inhibition), % at 10 µM | hit rate 0.038% among 300,000;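 active = more than half of replicate wells score below -50%, meaning over 50% inhibition versus plate controls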
#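 Test system – GST-tagged human GSK3beta kinase, cell-free · Incubation – 60 min enzyme reaction, room temperature · Signal – ADP-Glo luminescence · Also added – peptide substrate and ATP at 25 µM · Controls – DMSO neutral wells and GW8510 at 20 µM as positive · Buffer or medium – Tris/MgCl2 kinase buffer · Measure – Luminescence-derived activity versus plate DMSO and GW8510 wells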
# GSK3A inh: inhibitors of human GSK-3 alpha kinase | ADP-Glo luminescence, 60 min | inhibition, % at 10 µM | hit rate 0.1% among 320,000;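 active = more than half of replicates show inhibition above 20%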;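 note: GST-tagged GSK-3 alpha with peptide substrate and 25 µM ATP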
# H9c2 TAG inh: reduces triacylglycerol accumulation in H9c2 cells | inhibition, % at 12.5 µM | hit rate 0.66% among 230,000 | AID 651582 | Nile Red lipid (TAG) fluorescence; cells loaded with 200 µM oleic acid;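 active = pattern-corrected inhibition of lipid staining of at least 50% with the nuclear-stain viability signal not falling by more than 50%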
# Hits are given with their value; . = inactive; / = no result given; + = active, no number. Sampled rows, rich in hits. Any-hit rate of the full collection: about 1.3%.
SMILES,LANA-H2B inh,STK33 inh,Lipid droplet,GSK3B inh,GSK3A inh,H9c2 TAG inh
O=C(O)C(C/C(=N/O)c1ccc(Br)cc1)P(=O)(c1ccccc1)c1ccccc1 (centres undefined),15,.,.,.,.,.
Cn1ccnc1Sc1ccc(C(N)=O)cc1[N+](=O)[O-],86,.,.,.,.,.
Cn1nc([N+](=O)[O-])nc1Oc1ccccc1C(=O)N1CCOCC1,+,.,.,.,.,.
COc1ccc2[nH]c(C(=O)N3CCC(Cc4ccccc4)CC3)cc2c1,.,.,/,.,.,/
CCCNC(=O)C1(C)CCN(C(=O)c2ccc(OC(F)F)cc2)C1 (centres undefined),/,/,/,/,/,.
O=C(CCCN1C(=O)c2ccccc2C1=O)Nc1sc2c(c1C(=O)NCc1ccco1)CCC2,.,.,.,.,.,/
O=C(NC1CCCCC1)C(c1ccc2ncccc2c1)N(Cc1ccc(F)cc1)C(=O)c1ccc2c(c1)OCCO2 (centres undefined),.,.,/,.,.,/
N#CC1(NC(=O)COC(=O)c2ncc(Cl)c(Cl)c2Cl)CCCCC1,.,.,/,.,.,.
CCN1CC=C2C(C#N)=C(N)C(C#N)(C#N)C(CCc3ccccc3)C2C1 (centres undefined),25,.,/,/,.,.
COc1ccc(Cl)cc1NC(=O)c1ccco1,.,.,.,.,.,.
CC(=O)C[C@H](O)CC(=O)[C@@H]1OC(=O)[C@H](C)C/C=C\Cc2ccccc21,+,.,/,/,.,.
CN(C)c1ccc(/C=N/NC(=O)CNC(=O)c2ccc3c(c2)OCCO3)cc1,25,/,.,.,/,.
C[C@@]12CCC=C[C@H]1[C@H](c1ccccc1Br)N(Cc1ccccc1)C2=O,/,/,/,/,/,.
Cc1ccc(/C=C/C(=O)NC(=S)Nc2ccc(S(=O)(=O)Nc3cc(C)on3)cc2)cc1,.,.,.,.,.,/
N#Cc1ccc(OCC(=O)OCC(=O)c2ccc[nH]2)cc1,/,/,/,/,/,.
COC(=O)c1sccc1NC(=O)CNC(=O)c1ccccc1,.,.,.,.,.,.
CCN(c1ccccc1)S(=O)(=O)c1ccc(C(=O)NCC(c2ccccc2OC)N2CCCC2)cc1 (centres undefined),/,/,/,/,/,.
COc1ccccc1OCc1nnc(SCC(=O)Nc2ccc(C)cc2)n1C,.,.,/,.,.,/
COc1ccccc1Cn1c(/C=C/c2ccccc2)nc2ccccc21,/,/,.,.,/,/
O=C(NCc1nc2ccccc2[nH]1)c1ccc(S(=O)(=O)N2CCOCC2)cc1,.,.,/,.,.,.
COc1ccc(NS(=O)(=O)c2ccc(N/N=C(\C)c3ccncc3)c([N+](=O)[O-])c2)cc1,.,.,.,.,.,.
COc1cccc(/C=C/C(=O)OCC(=O)c2ccc(C)c(C)c2)c1OC,20,.,/,/,.,.
Cc1cccc(CCNC(=O)Cc2ccc(NC3=NC4CS(=O)(=O)CC4S3)cc2)c1 (centres undefined),.,.,.,.,.,.
O=C(CCNC(=O)c1ccc(Br)cc1)NCc1cccnc1,22.0,.,/,.,.,.
O=C(Nc1c(Cl)cc(Cl)cc1C(=O)NCc1cccnc1)c1ccc(Cl)cc1Cl,.,.,/,/,.,.
SMILES,LANA-H2B inh,STK33 inh,Lipid droplet,GSK3B inh,GSK3A inh,H9c2 TAG inh
O=C(O)C1C2C=CC(O2)C1C(=O)Nc1ccccc1C(F)(F)F (centres undefined),.,.,.,.,.,/
Cc1ccc(NC2=Nc3ccccc3N3C2=Nc2c(c(C)nn2-c2ccccc2)C3c2ccc(O)c(O)c2)cc1 (centres undefined),/,/,/,/,/,110
Cn1c(CNc2ccc(Cl)cc2)nc2ccccc21,.,.,.,.,.,.
CC1CCCN(C2=C(NS(=O)(=O)c3ccc(Cl)cc3)C(=O)c3ccccc3C2=O)C1 (centres undefined),.,.,57,.,.,.
CC(C)CCCCCCCCCCCCC(=O)NCC(=O)NC1C(O)C(O)C(Nc2ncnc3nc[nH]c23)OC1C(O)CO (centres undefined),/,/,/,/,/,85
CCOc1ccccc1OCCOc1ccc(F)cc1,26,.,/,.,.,.
O=C(c1nn(Cc2ccccc2)c(=O)c2ccccc12)N1CCc2ccccc2C1,.,.,/,.,.,/
O=C(COC(=O)Cc1ccsc1)Nc1ccc(Br)cc1,/,/,/,/,/,.
CN(CCO)c1cnccn1,14,.,.,.,.,.
Cc1cccc(NC(=O)Nc2cccc3ccccc23)c1,.,.,.,.,.,.
C/C(=N\NC(=O)c1cc(C)nc2ccccc12)c1ccccn1,.,.,/,/,.,.
Cc1ccc(NC(=O)CN2C(=O)NC3(CCCCC3C)C2=O)cc1S(=O)(=O)N1CCCCC1 (centres undefined),55,.,/,.,.,.
Cc1ccc(-c2nnn(CC(=O)NC(=O)NC3CCCCC3)n2)cc1,/,/,/,/,/,.
Cc1ccc(NC(=O)c2cccc(C(=O)Nc3ccc(C)cc3C(=O)O)c2)c(C(=O)O)c1,.,37,.,.,.,/
O=C(Cc1ccccc1)Nc1ccc2c(c1)C(=O)N(CC1CCCO1)C2=O (centres undefined),.,.,.,.,.,/
COc1ccc(CC(=O)N/N=C/c2ccc(-c3cccc(C(=O)O)c3)o2)cc1OC,8.8,.,.,.,.,.
CC(C)[C@H](NC(=O)c1ccccc1F)C(=O)OCC(=O)NC(=O)NC1CCCCC1,.,.,/,/,.,.
Cc1cccc(OCc2nnc(SC(C)C(=O)O)n2Cc2ccccc2)c1 (centres undefined),.,.,.,.,.,.
Cc1ccc(CN(C(=O)c2ccco2)C(C(=O)NC2CCCC2)c2cccnc2)cc1 (centres undefined),+,.,.,.,.,.
COc1ccc(C(Cl)=C(c2ccc(OC)cc2)c2ccc(OC)cc2)cc1,39,.,.,.,.,.
O=C(Nc1ccc(F)cc1)NC1(C(=O)NCc2cccs2)CCCCC1,.,.,/,.,.,/
Cc1cc(C)nc(N=Nc2c(O)n(Cc3ccc(Cl)cc3)c3ccccc23)n1,.,.,.,.,.,/
Cc1c(Cl)cccc1N(CC(=O)O)S(C)(=O)=O,11,.,.,.,.,.
O=C(Nc1ccc([N+](=O)[O-])cc1)C1C(c2ccccc2)=C1c1ccccc1,18,.,/,.,.,/
CCOC(=O)C1C(=O)C=C(C)C(C(=O)OCC)C1c1cccc([N+](=O)[O-])c1 (centres undefined),27,.,.,.,.,.
SMILES,LANA-H2B inh,STK33 inh,Lipid droplet,GSK3B inh,GSK3A inh,H9c2 TAG inh
CCN(CC)C(=O)C1c2ccccc2Oc2ccccc21,14,.,.,.,.,/
CC(C)(C)c1nnc(N/N=C/c2cc(Br)ccc2O)n(N)c1=O,+,.,.,.,.,/
O=C(CN(c1ccccn1)S(=O)(=O)c1ccc(F)cc1)Nc1ccc(F)cc1F,.,.,.,.,.,/
CN(Cc1nc2c(s1)CCCC2)C(=O)CCc1nnc(-c2ccc3c(c2)OCO3)o1,.,.,.,.,58,.
O=C(CSc1ccc2nnc(-c3cccnc3)n2n1)Nc1ccc(F)cc1,31,.,.,.,.,.
COCCSc1nnc(NC(=O)CSc2ccccc2)s1,.,.,/,.,.,/
O=C(C[C@@H]1C/C=C\C[C@@H](NC(=O)OCC2c3ccccc3-c3ccccc32)C(=O)OCCNC1=O)N[C@@H](CO)Cc1ccccc1,+,.,/,/,.,.
